Source: PubChem BioAssay
In the library only some 4.9% were active in any assay of this set; here they are far more common.
STAT3 act: activators of IL-6 induced STAT3 signaling; U3A cells, IL-6 STAT3-luciferase reporter, luminescence; 100% = signal with IL-6 EC80 alone; activation (% of control), % at 5.6 µM; 0.91% of 190,000 active;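 active = activation above the screen-wide mean of compound activation plus 3 SD, cut at about 130% in these data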;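 also: 0% = background luminescence of wells with medium and substrate only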
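Detection: reporter luminescence signal / Assay system: STAT1-lacking human U3A cells, STAT3 luciferase reporter / Incubation: compound pre-incubation 1 h before IL-6, then 6 h stimulation at 37 °C / Control set: IL-6-only high control / Read-out: % activation relative to IL-6 control / Probe or stimulus: Interleukin-6, 33 ng/mL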
STAT1 activator: STAT1 signaling activation; activation (% of control), % at 5.5 µM; NIH 3T3 STAT1-luciferase reporter, IFN-gamma, luminescence; 100% = IFN-gamma alone, no compound; AID 932; 2.6% of 200,000 active;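 active = activation above the screen-wide mean activation plus 3 SD, cut at about 130% in these data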;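 also: raw ratio to IFN-gamma control signal so 100% means no change and 0% no light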
STAT3 inh: inhibitors of IL-6 induced STAT3 signaling. U3A cells, IL-6 STAT3-luciferase reporter, luminescence; host cell line lacks STAT1. inhibition, % at 5.5 µM. 0.89% of 190,000 active. AID 862;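 active = inhibition above the mean inhibition across all screened compounds plus 3 SD, cut at about 44% in these data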;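 also: 0% = DMSO only wells and 100% = 100 µM nifuroxazide control wells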
STAT1 blocker: reduces IFN-gamma driven STAT1 reporter signal; inhibition, % at 5.5 µM; 0.35% of 200,000 active; NIH 3T3 STAT1-luciferase reporter, luminescence; AID 920;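 active = inhibition above a set limit, the mean inhibition across all tested compounds plus 3 SD, cut at about 34% in these data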;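 also: 0% = IFN-gamma with DMSO and 100% = IFN-gamma with 300 µM nifuroxazide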
APP 5'UTR act: activates APP 5'UTR luciferase reporter; SH-SY5Y APP 5'UTR luciferase reporter, luminescence; zero percent = DMSO vehicle wells; activation, % at 2 µM; 1% of 190,000 active;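 active = activation above a set limit, based on mean plus 3 SD of controls, cut at about 140% in these data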
NF-kB expr up: compounds increasing NF-kB expression in human neuronal cells | NF-kB reporter expression; stronger effect = higher value | fold change at 12.5 µM | 1.6% of 190,000 active | AID 1239; in the data active = fold change above about 3.3
Active calls of the source: *; . = no result given.

SMILES	STAT3 act	STAT1 activator	STAT3 inh	STAT1 blocker	APP 5'UTR act	NF-kB expr up
NS(=O)(=O)c1ccc(NC(=O)/C=C/c2ccccc2[N+](=O)[O-])cc1	104.4	97.4	-3.1	2.3	3.7	0.95
Cc1cccc(NC(=O)c2cnc3sccn3c2=O)c1	.	124.1	.	-28.0	166.9*	5.54*
Cc1ccc(N/N=C(\C#N)C(=N)N2CCCCCC2)cc1	95.2	136.2*	16.4	-40.6	167.9*	5.88*
O=C(NC(O)C(=O)c1cccs1)c1cccnc1 (configuration not stated)	106.0	95.4	-2.7	5.0	-4.4	1.34
O=C(Nc1cccc(F)c1)c1ccc(CSc2ccccc2)o1	107.2	98.0	-11.5	2.2	8.1	1.73
Nc1ccc2oc(-c3cccc4ccccc34)nc2c1	88.0	112.4	17.6	-13.4	-48.7	0.59
CCCn1c(SCC(=O)N2CCCC(C)C2)nnc1-c1ccccn1 (configuration not stated)	100.8	102.0	3.0	-2.6	3.9	1.09
CC1CCC(C(C)C)C(OC(=O)Cn2c(-c3ccc(F)cc3)[n+](C)c3ccccc32)C1 (configuration not stated)	87.1	95.2	17.5	5.4	2.6	0.96
CC(Oc1ccc(Cl)cc1Cl)c1ccn[nH]1 (configuration not stated)	115.6	100.8	-5.7	-2.7	19.8	0.87
O=S(=O)(c1ccccc1)n1cc(-c2ccccn2)c(N2CCOCC2)n1	101.6	104.3	0.5	-5.3	213.4*	1.05
O=C(NC1CCNCC1)C1CC1	96.7	95.1	8.2	3.7	22.1	1.13
O=C(NCCN1CCOCC1)C1CCC(CNS(=O)(=O)c2ccc(Cl)cc2)CC1 (configuration not stated)	105.5	97.8	-0.6	2.5	-3.7	1.13
CCc1ccc(/C=C2/C(=O)N(C)C(=S)N2CC(=O)OC)s1	93.0	83.8	14.1	15.8	-12.9	1.18
CC(=O)Nc1ccc(C(=O)Nc2ccc3c(c2)OCO3)cc1	100.5	107.8	5.4	-8.5	8.7	1.63
S=C(NCCc1ccccc1)NC1CCCCCC1	109.8	137.0*	-3.5	-41.0	77.5	3.22
c1ccc(OCCOc2ncnc3sccc23)cc1	98.9	131.2*	3.9	-33.8	67.0	2.72
CC(C)[C@H](NC(=O)[C@H](CCCN=C(N)N)NC(=O)NC(Cc1ccccc1)C(=O)O)C(=O)NC(C=O)CCCN=C(N)N (some centres not stated)	101.3	97.0	0.9	3.3	73.7	1.33
Cc1nc(SCc2ccc(Cl)c(Cl)c2)ncc1C(=O)O	96.9	99.2	5.9	0.7	2.6	1.28
C/C(=N/OCc1ccc(Br)cc1)c1ccccn1	90.3	137.7*	11.9	-40.1	197.1*	3.97*
O=C(/C=C/c1ccc2c(c1)OCCCO2)c1ccccc1O	107.0	127.5	-7.5	-30.7	215.7*	3.61*
Cn1c(SCc2ccccc2F)nc2cccnc21	103.0	137.3*	5.5	-40.9	141.1*	3.36*
Cc1ccc(NC(=O)C2CCCN(c3ncccn3)C2)cc1F (configuration not stated)	112.0	148.8*	-11.2	-53.2	88.5	3.54*
O=C(Nc1ccccc1)N1CC=C(c2ccc(F)cc2)CC1	88.4	142.4*	17.4	-49.6	94.2	1.49
CCOC(=O)N1CCN(C(=O)CSCc2ccccc2)CC1	108.4	129.8*	-11.5	-33.5	54.8	1.64
CC(=O)c1ccc(NC(=O)/C=C/c2ccc(C)cc2)cc1	90.9	106.8	8.7	-7.7	10.3	1.4
SMILES	STAT3 act	STAT1 activator	STAT3 inh	STAT1 blocker	APP 5'UTR act	NF-kB expr up
c1ccc(-c2cn3nc4c(nc3n2)CCCC4)cc1	27.8	51.9	87.3*	52.7*	148.5*	2.38
CC1C(=O)N(Cc2ccc([N+](=O)[O-])cc2)c2ccccc2N1C(=O)C1CC1 (configuration not stated)	100.9	107.9	1.1	-9.1	-10.1	1.16
Cc1snc2sc(C(=O)c3ccc(Br)cc3)c(N)c12	98.9	134.8*	8.1	-37.7	2.5	1.3
O=C(Nc1ccc(Oc2ccccc2)cc1)C1CCCO1 (configuration not stated)	101.9	132.4*	2.2	-35.7	19.8	1.72
Nc1ccc2c(c1)COc1ccccc1O2	95.9	111.4	9.2	-10.6	23.5	1.56
CCCC(C)c1nnc(NC(=O)c2cc(C(=O)OC)cc([N+](=O)[O-])c2)s1 (configuration not stated)	97.4	95.2	14.2	5.3	10.1	0.95
O=C(Cn1cnc2c(oc3ccccc32)c1=O)c1ccccc1	105.4	148.4*	-0.6	-52.9	102.5	2.7
c1ccn2c(SCc3cn4ccsc4n3)nnc2c1	112.3	138.5*	-10.6	-41.9	45.0	2.18
COc1ccccc1Nc1nc2ccccc2[nH]1	89.2	107.8	17.8	-8.5	46.5	1.71
Cc1ccc(N=Nc2c(N)nn3c(N)c(C#N)c(C)nc23)cc1	73.9	129.1*	32.8	-33.7	-7.1	0.94
Cc1occc1C(=O)Nc1ccc2c(c1)OCCO2	95.5	131.1*	6.8	-38.1	82.5	3.12
COc1ccc(-c2cnnc(N/N=C/C(C)=C/c3ccccc3)n2)cc1	100.8	101.4	1.3	-1.6	5.4	1.12
COc1ccc(C2=NN(S(C)(=O)=O)C(c3cccs3)C2)cc1 (configuration not stated)	119.2	142.7*	-14.3	-48.5	110.1	3.94*
O=S(=O)(c1ccccc1)N(CC1CO1)c1cccc2ccccc12 (configuration not stated)	102.6	97.1	0.5	1.1	-8.8	1.7
O=[N+]([O-])c1ccccc1CSc1nc2ccccc2o1	115.4	140.1*	-20.7	-42.6	65.5	2.4
CSc1ccc(/C=N/NC(=O)c2cccc(O)c2)cc1	65.4	96.5	47.2*	3.9	158.8*	4.45*
Cc1ccccc1NC(=O)/C=C/c1ccc([N+](=O)[O-])s1	98.1	98.9	0.8	1.2	-90.1	9.78*
COc1cccc(CNc2cnc3ccccc3c2)c1O	73.2	95.3	34.9	6.4	93.3	7.56*
CCOc1ccc(/C=C/C2=NNC(=O)CC2)cc1	98.1	128.7*	4.4	-30.9	50.5	2.05
COc1ccc(NC(=S)Nc2ncccc2C)cc1OC	86.1	130.8*	22.5	-35.5	38.6	1.87
Cc1ccc(NC(=O)c2cc3nc(C)cc(C)n3n2)cc1	87.6	142.1*	16.5	-45.7	146.3*	4.2*
COC(=O)c1sccc1NC(=O)Nc1cccc(C(C)=O)c1	107.5	121.1	3.6	-24.2	-10.7	0.88
CNc1ccccc(-c2ccc3ccccc3n2)c1=O	110.8	147.3*	-7.4	-53.6	104.4	2.34
O=C(/C=C\Nc1ccccn1)c1ccccc1	32.8	59.1	84.6*	44.8*	156.7*	3.5*
